Results published in ChEMBL document CHEMBL2396619, “Synthesis and neuroprotective effect of E-3,4-dihydroxy styryl aralkyl ketones derivatives against oxidative stress and inflammation” (Bioorg Med Chem Lett, 2013).
The source made the active and inactive calls. The calls are words filed in the database; no cut-off is given here.

Columns and labels:
BV-2 [1] = assay: Antineuroinflammatory activity in mouse BV2 cells assessed as reduction of LPS-induced nitric oxide production treated 3 hrs before LPS addition measured after 24 hrs by Griess assay; type: functional, cell-based
Summary of the method: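 LPS-stimulated BV2 microglia; nitrite in culture supernatant measured by Griess assay: supernatant mixed with an equal amount of Griess reagent, incubated in the dark, absorbance read at 540 nm.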

[2] = Cytotoxicity against mouse BV2 cells assessed as cell viability at 50 uM after 24 hrs by MTT assay; type: cell-based, BV-2; conditions: read-out: Activity
Summary of the method: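 BV2 cells exposed to compounds at up to 50 µM for up to 24 h; viability determined by MTT assay.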

[3] = system: Radical scavenging activity; assay: Antioxidant activity assessed as DPPH free radical scavenging activity at 50 uM after 60 mins by spectrophotometry; type: functional
PC-12 = assay: Neuroprotective activity in rat PC12 cells assessed as protection against H2O2-induced reduction of cell viability at 10 uM treated 3 hrs before H2O2 addition measured after 5 hrs by MTT assay; type: functional, cell-based
Summary of the method: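 PC12 cells pretreated with compound at 10 µM for 3 h, then exposed to 500 µM H2O2 for 5 h. Viability measured by MTT and expressed as OD(treated)/OD(control) ×100%, with untreated cells (no compound, no H2O2) set to 100%. Mean ± SD, n = 3.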

BV-2 [4] = assay: Ratio of caffeic acid phenethyl ester IC50 to compound IC50 for antineuroinflammatory activity in mouse BV2 cells assessed as reduction of LPS-induced nitric oxide production; type: functional
[5] = system: Radical scavenging activity; assay: Antioxidant activity assessed as DPPH free radical scavenging activity after 60 mins by spectrophotometry; type: functional
[6] = Ratio of caffeic acid phenethyl ester IC50 to compound IC50 for DPPH free radical scavenging activity

Row | SMILES | IC50 (BV-2 [1]) [µM] | viability at 24 h, 50 µM [2] [%] | inhibition [3] | Activity (PC-12) | Ratio IC50 (BV-2 [4]) | IC50 [5] [µM] | Ratio IC50 [6]
1 | COc1ccc(CCC(=O)/C=C/c2ccc(OC(C)=O)c(OC(C)=O)c2)cc1OC | 12.6 | > 90 | inactive | Active | – | – | –
2 | CC(=O)Oc1ccc(/C=C/C(=O)CCCCc2ccccc2)cc1OC(C)=O | 4.2 | > 90 | inactive | Active | 1.5 | – | –
3 | O=C(/C=C/c1ccc(O)c(O)c1)CCc1ccccc1 | 14.1 | > 90 | – | Active | – | 12.7 | –
4 | O=C(/C=C/c1ccc(O)c(O)c1)CCCCc1ccccc1 | 5.9 | > 90 | – | Active | – | 10.6 | –
5 | COc1ccc(CCC(=O)/C=C/c2ccc(O)c(O)c2)cc1OC | 14.5 | > 90 | – | Active | – | 13.2 | –
6 | COc1ccc(CCC(=O)/C=C/c2ccc(O)c(O)c2)c(OC)c1 | 10.6 | > 90 | – | Active | – | 14 | –
7 | CC(=O)Oc1ccc(/C=C/C(=O)CCc2ccccc2)cc1OC(C)=O | 12.3 | > 90 | inactive | Active | – | – | –
8 | COc1ccc(CCC(=O)/C=C/c2ccc(OC(C)=O)c(OC(C)=O)c2)c(OC)c1 | 9.3 | > 90 | inactive | Active | – | – | –
9 | O=C(/C=C/c1ccc(O)c(O)c1)CCCc1ccccc1 | 6.4 | > 90 | – | Active | – | 9.2 | 1.3
10 | CC(=O)Oc1ccc(/C=C/C(=O)CCCc2ccccc2)cc1OC(C)=O | 5.3 | > 90 | inactive | Active | – | – | –
11 | COc1cc(CCC(=O)/C=C/c2ccc(OC(C)=O)c(OC(C)=O)c2)ccc1O | 5.5 | > 90 | inactive | Active | – | – | –
12 | CC(=O)Oc1ccc(/C=C/C(=O)OCCc2ccccc2)cc1OC(C)=O | – | – | inactive | – | – | – | –
13 | COc1cc(CCC(=O)/C=C/c2ccc(O)c(O)c2)ccc1O | 6.3 | > 90 | – | Active | – | 12.1 | –
14 | CC(=O)Oc1ccc(/C=C/C(=O)CCc2cccc(Cl)c2)cc1OC(C)=O | 8.3 | > 90 | inactive | Active | – | – | –
15 | O=C(/C=C/c1ccc(O)c(O)c1)CCc1cccc(Cl)c1 | 10.3 | > 90 | – | Active | – | 11.1 | –
